Source: PubChem BioAssay
An excerpt weighted towards active compounds, which were near 1.4% of everything screened.
T cell modulator: modulates CD8 T cell binding to vesicles; response (vesicle binding), % at 7 µM; actives 0.068% (n = 330,000); 2C CD8+ T cell-vesicle binding, flow cytometry; stronger effect = lower value;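 active means response, share of CD8 T cells binding vesicles, and their 90th percentile fluorescence all below set limits, cut at about 80% in these data, passing the limit was not always enough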;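 further: values below 100% mean blocked vesicle binding to the CD8+ T cells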
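Assay system – 2C mouse CD8+ T cells · Also added – QL9-loaded Drosophila micro-vesicles · Timing – Cell–vesicle co-incubation 1.5 h at 37 °C, staining 20 min on ice · Signal – flow cytometry of vesicle-bound cells · Measure – percent CD8+ FL2 mean versus row control · Controls – Peptide-free naked vesicles (low) and QL9 vesicles with 0.7% DMSO vehicle (high)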
CASP6 VEID inh: inhibitors of human caspase-6; P55212; purified caspase-6, Z-VEID-R110 cleavage fluorescence; inhibition, % at 12.5 µM; actives 0.53% (n = 350,000);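 active means mean inhibition across replicates at least about 35%, with every replicate also reaching that limit, limit read from the data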;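 further: 0% = median of neutral control wells and 100% = no fluorescence left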
Target sequence (P55212 24-179 limits assumed): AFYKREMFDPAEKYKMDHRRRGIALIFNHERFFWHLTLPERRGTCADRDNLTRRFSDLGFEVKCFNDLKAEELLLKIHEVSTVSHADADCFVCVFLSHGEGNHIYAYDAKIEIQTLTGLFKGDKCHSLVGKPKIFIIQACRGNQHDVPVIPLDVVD
Target sequence (P55212 194-293 limits assumed): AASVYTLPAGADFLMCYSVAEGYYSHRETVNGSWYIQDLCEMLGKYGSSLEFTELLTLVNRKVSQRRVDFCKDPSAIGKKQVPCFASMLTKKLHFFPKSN
Vif imaging: blocks HIV Vif function | actives 0.35% (n = 340,000) | AID 602346 | HEK293T cells, Vif self-association by quenched fluorescence, imaging, 24 h | inhibition, % at 7.49 µM; in the data active means inhibition above about 50%, passing the limit was not always enough
Myeloid diff MLP: myeloid differentiation induction; ER-HoxA9 myeloid progenitors, lysozyme-GFP differentiation, flow cytometry; calls only at 10 µM; actives 1% (n = 360,000); AID 624256;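 active means normalized GFP-positive differentiation at or above the plate's own cutoff, the solvent-only control mean plus 3 SD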;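 further: cells exposed to compound for four days before flow analysis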
Myeloid diff: promotes myeloid progenitor differentiation; calls only; ER-HoxA9 myeloid progenitors, GFP/Mac1 double-positive flow; actives 2% (n = 2,300); shares compounds with Myeloid diff MLP;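 active means share of green or green-and-red cells above 9 and 9% in run 1 or 4 and 3% in run 2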
GFP autofluor: compound fluorescence in myeloid differentiation counter-screen. fluorescence response, % (concentration not given with the values). ER-HoxA9 myeloid progenitors, no estrogen, GFP autofluorescence flow cytometry; vehicle wells 0%, positive control 100%. AID 651707. actives 7.4% (n = 2,300). shares compounds with Myeloid diff MLP;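 active means over 5% cells positive for green fluorescent reporter, or over 2% positive for both it and APC stain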;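 further: range taken on the double positive population between DMSO and positive control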
Starred values were filed as active, the others as inactive; i = inactive; . = no result shown; + = active, no number.

SMILES | T cell modulator | CASP6 VEID inh | Vif imaging | Myeloid diff MLP | Myeloid diff | GFP autofluor
COc1ccc(OCC(=O)Nc2ccc(S(=O)(=O)Nc3cc(C)nc(C)n3)cc2)cc1 | 253.5 | . | -5.9 | i | . | .
O=C(N/N=C/c1cccnc1)c1ccc(NC(=O)c2ccccc2Cl)cc1 | 481.8 | 2.5 | 3.3 | i | . | .
C[C@H]1CN([C@@H](C)CO)C(=O)c2cc(C#Cc3ccncc3)cnc2O[C@@H]1CN(C)C(=O)c1ccccc1F | . | -3.5 | . | . | . | .
CCOc1ccc(N(Cc2ccc(OC)cc2)C(=O)c2ccco2)cc1 | 207.5 | 2.4 | -20.1 | i | . | .
O=C(c1ccccc1)c1ccc(C(=O)N2CCN(c3ccccc3Cl)CC2)cc1 | 522.5 | 1.1 | . | i | i | 0.0
Oc1ccccc1N=Cc1c(O)ccc2ccccc12 | . | -0.1 | . | + | i | 0.0
Cc1ccc(C(=O)CSc2nnc(-c3cccnc3)n2N)cc1 | 176.4 | . | -6.6 | i | i | 0.0
COc1ccc(C(=O)Nc2cccc(N(C)S(C)(=O)=O)c2)cc1OC | 349.1 | . | -4.3 | i | i | 0.0
CC(=O)N1CC2(C1)[C@H](c1ccc(-c3ccc(F)cc3)cc1)[C@H](CO)N2C(C)=O | . | 1.0 | . | . | . | .
CCc1ccc(NC2CC(=O)N(c3ccc(OC)cc3OC)C2=O)cc1 (centres undefined) | 208.8 | -2.3 | 1.1 | i | i | 0.6
O=C(C[C@@H]1CC[C@@H]2[C@H](COC[C@@H](O)CN2CC2CCCC2)O1)NCc1ccc(Cl)cc1 | . | 0.7 | . | . | . | .
CO[C@@H](CN(C)S(=O)(=O)c1ccc(Cl)cc1)[C@@H](C)CN([C@H](C)CO)S(=O)(=O)c1cccc(Cl)c1 | . | 2.8 | . | . | . | .
COC(=O)c1ccccc1NC(=O)CN(c1cc(OC)ccc1OC)S(C)(=O)=O | 542.2 | . | -4.5 | i | . | .
O=[N+]([O-])c1cccc(/C=C/c2nc(C=Nc3ccc4ccccc4c3)c(O)o2)c1 | 276.9 | . | 3.4 | + | i | 5.7*
Cn1c(N)nc2nc[nH]c2c1=S | . | 1.3 | 1.7 | i | i | 0.0
COc1cccc2c1C(=O)c1c(O)c3c(c(O)c1C2=O)C[C@@](O)(C(=O)CO)C[C@@H]3OC1CC(N)C(O)C(C)O1 (some centres undefined) | . | -4.1 | -6.4 | . | . | .
CC(C)NC(=O)NCC[C@H]1CC[C@H](NS(=O)(=O)c2ccccc2)[C@H](CO)O1 | . | -0.6 | . | . | . | .
Cc1ccc(N=C2C(=O)Nc3ccccc32)cc1 | 298.9 | . | 0.3 | i | . | .
C=C1CCC2C(C)(C)[C@H](O)CC[C@@]2(C)[C@@H]1COc1cc(=O)oc2ccccc12 (some centres undefined) | 0.0 | . | 0.9 | i | . | .
C[C@H]1c2cccc(O)c2C(O)=C2C(=O)C3(O)C(O)=C(C(N)=O)C(=O)[C@@H](N(C)C)[C@@H]3[C@@H](O)[C@@H]21 (some centres undefined) | 140.5 | 24.4 | -13.6 | i | . | .
FC(F)(F)c1ccccc1CN1CCCC(N2CCN(c3ccccc3)CC2)C1 (centres undefined) | 376.1 | 0.6 | -2.9 | i | i | 10.2*
O=C(c1ccc(F)cc1)N1C[C@@H]2[C@H](c3ccccc31)[C@@H](CO)N2Cc1ccc2c(c1)OCO2 | . | 2.2 | . | . | . | .
COc1ccc(CN(C)C[C@H]2Oc3ccc(NS(=O)(=O)c4ccc(F)cc4)cc3CC(=O)N([C@H](C)CO)C[C@@H]2C)cc1 | . | 1.6 | . | . | . | .
CCc1ccc(N2C(=O)CN(Cc3ccc(OC)c(OC)c3)C2=S)cc1 | 578.5 | 0.1 | 11.5 | + | i | 1.8
COc1cc(C)nc(NS(=O)(=O)c2ccc(C)cc2)n1 | 258.9 | . | -2.4 | i | i | 0.0
SMILES | T cell modulator | CASP6 VEID inh | Vif imaging | Myeloid diff MLP | Myeloid diff | GFP autofluor
COCC#Cc1ccc2c(c1)O[C@@H](CN(C)Cc1ccc(F)cc1)[C@H](C)CN([C@@H](C)CO)S2(=O)=O | . | -0.9 | . | . | . | .
COc1ccc(S(=O)(=O)N(C)C[C@@H]2Oc3ccc(NC(=O)Cn4cnnn4)cc3CC(=O)N([C@H](C)CO)C[C@@H]2C)cc1 | . | 1.6 | . | . | . | .
CCC(C)Sc1ccc(-c2nc3cc(C)ccn3c2NC2CCCCC2)cc1 (centres undefined) | 183.7 | -7.6 | -5.0 | + | + | 3.8
CCCCn1c(-c2ccco2)n[nH]c1=S | 67.2 | . | 14.5 | i | . | .
Cc1ccc(S(=O)(=O)N(C)C[C@@H]2OCCCC[C@@H](C)Oc3ccc(NS(=O)(=O)c4ccccc4)cc3C(=O)N([C@@H](C)CO)C[C@@H]2C)cc1 | . | 1.6 | . | . | . | .
Nc1ccccc1C(=O)NNC1=C(C(=O)C(F)(F)F)CCC1 | 333.7 | 5.2 | 8.1 | + | i | 1.9
CCn1c(Cc2ccccc2)nnc1SCC(=O)Nc1ccccc1N1CCOCC1 | 270.6 | . | -10.4 | i | . | .
Cc1noc(C)c1NC(=O)N(C)C[C@@H]1Oc2ccc(NC(=O)NC3CCCCC3)cc2C(=O)N([C@@H](C)CO)C[C@@H]1C | . | 0.3 | . | . | . | .
CCOc1ccc(-n2c(SCC(=O)Nc3ccc4c(c3)OCO4)nc3ccccc3c2=O)cc1 | 408.1 | . | 0.5 | i | . | .
CCOC(=O)/C=C1\SCC(=O)N1CC(=O)NC1CCCCC1 | 223.6 | 0.1 | -4.1 | + | i | 0.3
COc1ccc(CN(C)C[C@@H]2OCCCC[C@@H](C)Oc3ccc(NC(=O)c4ccccc4)cc3C(=O)N([C@H](C)CO)C[C@H]2C)cc1 | . | 1.2 | . | . | . | .
COC(=O)C(C)Sc1nnc2n(-c3cccc(C)c3)c(=O)c3c4c(sc3n12)CCCC4 (centres undefined) | 424.2 | 4.0 | 4.3 | i | i | 0.4
CC(=O)N1CC2(C1)[C@H](c1ccc(-c3cccc(F)c3)cc1)[C@H](CO)N2CC1CCOCC1 | . | -5.9 | . | . | . | .
CC1=NN(c2ccccc2)C(=O)C1C=Nc1ccccc1O (centres undefined) | 244.5 | -2.4 | -3.1 | + | i | 0.7
CN(C)CC(=O)N[C@H]1CC[C@H](CC(=O)NCc2ccccc2F)O[C@H]1CO | . | -1.6 | . | . | . | .
Cc1ccc(C)c2sc(N3CCN(C(=O)c4ccc([N+](=O)[O-])o4)CC3)nc12 | 377.0 | -0.2 | -0.3 | i | i | 0.3
CC(/C=N/NC(=O)CSc1n[nH]c(=O)[nH]c1=O)=C\c1ccccc1 | 102.2 | 0.9 | -2.1 | i | i | 0.0
COC(=O)c1cn(NC(=O)c2ccc(OC)c(OC)c2)c(=O)c2ccccc12 | 176.6 | . | 0.2 | + | i | 0.0
CN1C(=O)C(C)(C)c2cc(S(=O)(=O)N3CCN(c4ccccc4)CC3)ccc21 | 977.7 | 0.5 | 0.8 | i | . | .
CCN1CCN(Cc2cccc(Oc3ccc(Cl)cc3)c2)CC1 | 350.0 | -5.1 | -2.9 | + | i | 0.5
O=C(CN1CCOCC1)N[C@H]1CC[C@H](CCn2cc(C3CCCC3)nn2)O[C@@H]1CO | . | 3.1 | . | . | . | .
